In the EternaBench riboswitch data:

Test system: MS2 coat protein
Assay: apparent Kd, MS2 coat protein; higher = weaker binding; RNA-MaP array
How it was run: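 Apparent Kd is the median of per-cluster binding-curve fits for designed RNAs transcribed from sequenced DNA templates on an Illumina sequencing chip. The RNAs were incubated at room temperature with fluorescently labeled MS2 coat protein at 1.5 nM to 3 μM, with or without input ligand, and designs measured on fewer than 10 clusters were excluded.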

[1] = designed as: ON switch for tryptophan, no ligand
[2] = ligand present: tryptophan, designed as: ON switch for tryptophan
[3] = designed as: ON switch for flavin mononucleotide, no ligand
[4] = ligand present: flavin mononucleotide, designed as: ON switch for flavin mononucleotide
[5] = designed as: OFF switch for flavin mononucleotide, no ligand
[6] = ligand present: flavin mononucleotide, designed as: OFF switch for flavin mononucleotide
[7] = designed as: ON switch for theophylline, no ligand
[8] = ligand present: theophylline, designed as: ON switch for theophylline
[9] = designed as: OFF switch for tryptophan, no ligand
[10] = ligand present: tryptophan, designed as: OFF switch for tryptophan

With “ACACACAUGAGGAUCACCCAUGUCUAUAUACGAGGACCGGUACGGCCGCCACUCGUGAGAUCGCGAGAGACAGCUUUGGGCUAGU” the “apparent Kd” value [1] was 14.6 nM and the “apparent Kd” value [2] was 19.2 nM.

In the case of “ACAUAUUCCAGAGGAUAUUGUGGUAUCCAGUUAAGGAGAUCUUACAUGAGGAUCACCCAUGUGGACAAGAAGGCUGAACGCUCC”, the “apparent Kd” value [3] is reported as 21.6 nM and the “apparent Kd” value [4] is reported as 14.7 nM.

In the case of “ACAUGAGGAUCACCCAUGUAAACAAGGUUGGAGACCCGCAAUGAGGAUAUCAUAAAGAAACCCAAUGAGAAGGCAUGAUCACAA”, the “apparent Kd” value [3] is reported as 22.3 nM and the “apparent Kd” value [4] is reported as 17.2 nM.

With “ACCAGGCAAGGAUAUGGUUCUGUAAACAUGAGGAUCACCCAUGUAUUUAAUUCAUGUUGGCCAGAAGGUGCUUUCG” the “apparent Kd” value [5] was 14.8 nM and the “apparent Kd” value [6] was 13.3 nM.

“ACCGUAUGGGAGAAGGAACUAUGUUAGACAUGAGGAUCACCCAUGUUCCAGAAUGUAGGGCUCAGUUAGGAUAUCCAAUUCAGA” was tested, and the “apparent Kd” value [5] was 11.1 nM and the “apparent Kd” value [6] was 21.8 nM.

“ACCUUACAUGAGGAUCACCCAUGUCGUGAUACCAGAAACCACGUAUUCCCUUGGCAGCACACCCGUGAUGAGAUUGUCGGUUUUG” was tested, and the “apparent Kd” value [7] was 57.4 nM and the “apparent Kd” value [8] was 88 nM.

In the case of “ACGCGUUCACAGAAGGCCUACAAAAUUACAUUAGGAGGAUAUGUUACAUGAGGAUCACCCAUGUCAUGGCUGUGUCUCGGUAUC”, the “apparent Kd” value [5] is reported as 30.8 nM and the “apparent Kd” value [6] is reported as 41.4 nM.

For “ACGGCAUGGAAGAAGGAGUACAUGAGGAUCACCCAUGUAGGGUAGCGCGUCCACAUCCAAUAAGACUAGGAUAUUCUUGCAGAU”, the “apparent Kd” value [5] was 39.8 nM and the “apparent Kd” value [6] was 83.2 nM.

For “ACUCAUGCAAAGGAUAUAACAGUUACAGACUGAUUAGAAGGUUGGACAUGAGGAUCACCCAUGUACGACGCGGU”, the “apparent Kd” value [5] was 9.13 nM and the “apparent Kd” value [6] was 28.4 nM.

With “ACUCCACAUGAGGAUCACCCAUGUUAUAAGUAGGUAGGAUAUCACACAAACUUACAUGGAUGAGAAGGACCGGUCC” the “apparent Kd” value [3] was 328 nM and the “apparent Kd” value [4] was 210 nM.

For “ACUGCGCACGGGCUCCACAUGAGGAUCACCCAUGUUGAACUGAGAAGGGAAAGAAGAAACUACAUUCAGGAUAUCAUUUCACCA”, the “apparent Kd” value [5] was 44.5 nM and the “apparent Kd” value [6] was 46.6 nM.

“AGAACCCAGUAAGGAUAUGAUGAGUCUAUACAACAUGAGGAUCACCCAUGUCCGAGGAAACUAGAUCAGAAGGUACAAGAAAAG” was tested, and the “apparent Kd” value [3] was 73.8 nM and the “apparent Kd” value [4] was 17.6 nM.

For “AGAAGGGACGAGAAGGUACGAUCGAGUAAACUAUGAUAUGGGCACAUGAGGAUCACCCAUGUAUGUAAGGAUAUCGCAUCUCCA”, the “apparent Kd” value [3] was 50.5 nM and the “apparent Kd” value [4] was 41.1 nM.

“AGAAUGACAAAAUUGCAACAUGAGGAUCACCCAUGUGAUACAAGAAGGACAAACCGCUCAAGAGUGUAGGAUAUUGUGGAAAUC” was tested, and the “apparent Kd” value [3] was 25.6 nM and the “apparent Kd” value [4] was 19.6 nM.

In the case of “AGACAAAAGGAGAAGGAGGUAAAGAUAUAAAGGUGAAGUAAUGGACAUGAGGAUCACCCAUGUACCUAGGAUAUCCAGGGCGAU”, the “apparent Kd” value [5] is reported as 26.8 nM and the “apparent Kd” value [6] is reported as 33.6 nM.

With “AGAUUUGCAGGAUAUACCGGUACAAACAUGAGGAUCACCCAUGUAACGCAUGGUCAGUGAGUAGAAGGGCACGUAG” the “apparent Kd” value [5] was 31.4 nM and the “apparent Kd” value [6] was 24 nM.

With “AGCCCACAUGAGGAUCACCCAUGUACUUGGUCCUCAGGAUAUCUAGUUCCAUAUUACAAAAGAGAAGGGAGGAUUG” the “apparent Kd” value [3] was 110 nM and the “apparent Kd” value [4] was 14.6 nM.

With “AGCUAUUUUUGGGAGGAUAUUAUGAGCAGUACAUGAGGAUCACCCAUGUUAGUAAUAUACAUUGGUAAGAAGGCCCAAUCAUAAGG” the “apparent Kd” value [3] was 34.6 nM and the “apparent Kd” value [4] was 25.1 nM.

With “AGGAAAGAAGAAGGAUAUCAGUUACGGACAUGAGGAUCACCCAUGUACGUAGGGUGAACCCUGAUUGAGAAGGUCUGUGUUUUA” the “apparent Kd” value [3] was 23.1 nM and the “apparent Kd” value [4] was 13.4 nM.

For “AGGAAUGUCACGGCCGCCACUGACGCUAAAAUGGGCUCGAGCCGACAUGAGGAUCACCCAUGUUCCAGGACCGGGUGAAUCCUGG”, the “apparent Kd” value [1] was 174 nM and the “apparent Kd” value [2] was 123 nM.

“AGUCCUCUGUACCCUGAUGCCCUCACUUUACGAGGACCGGUACGGCCGCCACUCGAAUCCCAACAUGAGGAUCACCCAUGUCGAC” was tested, and the “apparent Kd” value [9] was 34.8 nM and the “apparent Kd” value [10] was 39.7 nM.

For “AGUCUUCUCGUAAGGAUAUUUAGGAAUUCAUCUCCAAAGAAGGUACAUGAGGAUCACCCAUGUGAAGGGCUUUU”, the “apparent Kd” value [5] was 12.8 nM and the “apparent Kd” value [6] was 24.8 nM.

In the case of “AUAACACAUGAGGAUCACCCAUGUAAGGAUAUAGUAGCAAUGGAAAGAAAUCUAUCCUCUAGAAGGUACACGGC”, the “apparent Kd” value [5] is reported as 18.5 nM and the “apparent Kd” value [6] is reported as 15.3 nM.

For “AUAACUGCAGGAUAUACAGGAACGCCUAGAAGGAUCCUGGAACAUGAGGAUCACCCAUGUAGAAGGGCACGUUU”, the “apparent Kd” value [5] was 12.3 nM and the “apparent Kd” value [6] was 14.4 nM.

In the case of “AUACCACCUUCGGCCGCCACUAUGUAUGGGUUCCCAACGUUGAAGGACAUGAGGAUCACCCAUGUUAGGACCGGGAAAAGUGCCU”, the “apparent Kd” value [9] is reported as 87.9 nM and the “apparent Kd” value [10] is reported as 161 nM.

For “AUAGAGGAUAAAGGAUAUGAGGUGAACAUCGAUUCAGAAGGUUAUCAGGAUACAUGAGGAUCACCCAUGUUUCCUUUGCUGUUG”, the “apparent Kd” value [3] was 38.5 nM and the “apparent Kd” value [4] was 22.9 nM.

For “AUAGUGUAAGGAUAUGUAGAGAGCUAGAAAAUACAAACAAUACAGAAGGUACAUGAGGAUCACCCAUGUGAUUG”, the “apparent Kd” value [5] was 14.4 nM and the “apparent Kd” value [6] was 26.3 nM.

In the case of “AUAUAAUCAGGAUAUACAUGUUUCUUUAACACCGAGGCCGUACAUGAGGAUCACCCAUGUAGAAGGGAUUGCGG”, the “apparent Kd” value [5] is reported as 6.95 nM and the “apparent Kd” value [6] is reported as 6.32 nM.

With “AUAUCUUCCACGGCCGCCACUGAAUGGUGCCCAAGGUCGAUCGCAGACAUGAGGAUCACCCAUGUCAGGACCGGGUGGUACUACG” the “apparent Kd” value [9] was 14.7 nM and the “apparent Kd” value [10] was 33 nM.

In the case of “AUGAGAUGAGGAUAUACUGGGUCCGCAUUAGAAACUUAUCAACAUGAGGAUCACCCAUGUAGAAGGCAUGUGAG”, the “apparent Kd” value [5] is reported as 25.4 nM and the “apparent Kd” value [6] is reported as 83.2 nM.

With “AUGUUCGUAAAGAAGGAUCAGGUGAUAUAUGUCAACAUGAGGAUCACCCAUGUGCGGGACGUAAGAUAGGAUAUUUGAGAUCAU” the “apparent Kd” value [5] was 14.3 nM and the “apparent Kd” value [6] was 10.8 nM.

With “AUUAACAUGAGGAUCACCCAUGUUUGUCUCCGAGGACCGGUACGGCCGCCACUCGCAGGUUGGAGUCGCUAUAUGGGCGUUCACU” the “apparent Kd” value [1] was 44.6 nM and the “apparent Kd” value [2] was 34.9 nM.

With “AUUGAACGUGCAGGAUAUCAAAACCGGAAUCGUUGAGAAGGGCAGUAAUCGGAGAGCACAUGAGGAUCACCCAUGUUCAAUCGA” the “apparent Kd” value [3] was 15.9 nM and the “apparent Kd” value [4] was 9.32 nM.

In the case of “CACCUUCGUCAAGGAUAUGCGUAAUGUAUAAUCGCAGAAGGUGACGCGAUCUUCAUAACAUGAGGAUCACCCAUGUGGUGAACU”, the “apparent Kd” value [5] is reported as 436 nM and the “apparent Kd” value [6] is reported as 312 nM.

In the case of “CACGAUCGUGAAGGAUAUCGACAUGAGGAUCACCCAUGUUACUCUUACAUCUAUGGUUCAAGUGCCGAGAAGGUCACAGAGGCA”, the “apparent Kd” value [5] is reported as 13.8 nM and the “apparent Kd” value [6] is reported as 18 nM.

For “CACUAUGAGGUCGAUACCAGUACUGAGUUGUACAUGAGGAUCACCCAUGUAAAUGUUCGCUACCCUUGGCAGCGAUAACAUUGCA”, the “apparent Kd” value [7] was 430 nM and the “apparent Kd” value [8] was 554 nM.

“CAGGUUCGUACAGGAUAUGGUUACAUGAGGAUCACCCAUGUGCGGUGAGCUGAUUAGUGCACAGUCCAGAAGGGUAGGAUAACA” was tested, and the “apparent Kd” value [3] was 852 nM and the “apparent Kd” value [4] was 684 nM.

With “CAGUUACUGUAGAAGGAUAUCAUUAAUACGGAUAUAGGAUAUACUCCGGGUGGAAUCGUGAACAUGAGGAUCACCCAUGUUUCG” the “apparent Kd” value [5] was 10.2 nM and the “apparent Kd” value [6] was 8.6 nM.

“CAUCAGGGAUCAGGAUAUACAAUGGGUACAUGAGGAUCACCCAUGUAGACGCCAACACUGUCAUUGUAGAAGGGAUUGAGCGAA” was tested, and the “apparent Kd” value [3] was 55.1 nM and the “apparent Kd” value [4] was 29.8 nM.

“CCAAAGUAAGGAUAUCGAAGAACCACAACCGACGGAACGAACGAGAAGGUACAUGAGGAUCACCCAUGUGAUAG” was tested, and the “apparent Kd” value [5] was 11.6 nM and the “apparent Kd” value [6] was 19.7 nM.

With “CCAGAUUUAGGAUAUACAUGAGGAUCACCCAUGUGGGAUUUAGUGCGGUUUAUGCAACGUAGAAGGAAAUCAGG” the “apparent Kd” value [5] was 31.6 nM and the “apparent Kd” value [6] was 71.4 nM.

“CCAGGUUGAAUAGGAUAUCGAGUCCGUCACAUGAGGAUCACCCAUGUAUGCCAAGCUAGAGCGUGCGAGAAGGAUUAGGCCAUC” was tested, and the “apparent Kd” value [4] was 15.5 nM.
